High-throughput results: PubChem, several laboratories
NR2E3 ag-1: NR2E3 agonists in two-hybrid cells, primary screen, cell-based, luminescence, CHO-S, Gal4-NCOR/VP16-NR2E3 | Photoreceptor-specific nuclear receptor (Homo sapiens), Q9Y5X4 | luciferase | inhibition of corepressor binding, % at 3.98 µM | 360,000 tested, 0.35% active;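 active means inhibition above the mean of all tested compounds plus 3 SD, cut at about 70% in these data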;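 further: higher means lower luciferase signal from less NR2E3 corepressor binding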
Target sequence (Q9Y5X4 whole entry, looked up, the tested form may be a part): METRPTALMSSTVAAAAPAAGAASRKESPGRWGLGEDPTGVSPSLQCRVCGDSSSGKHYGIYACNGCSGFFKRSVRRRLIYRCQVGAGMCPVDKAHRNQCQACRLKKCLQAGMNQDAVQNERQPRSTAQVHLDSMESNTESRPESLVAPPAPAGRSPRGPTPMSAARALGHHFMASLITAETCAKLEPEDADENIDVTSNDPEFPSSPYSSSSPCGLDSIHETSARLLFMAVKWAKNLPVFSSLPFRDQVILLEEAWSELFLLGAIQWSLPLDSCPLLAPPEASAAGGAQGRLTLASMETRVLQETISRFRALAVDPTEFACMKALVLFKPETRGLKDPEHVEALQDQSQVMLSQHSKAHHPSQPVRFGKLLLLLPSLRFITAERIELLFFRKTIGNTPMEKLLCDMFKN
ADAM10 inh: human ADAM10 inhibitors, primary screen, biochemical, QFRET, HTS. Disintegrin and metalloproteinase domain-containing protein 10 (Homo sapiens), O14672. recombinant ADAM10, EDANS/DABCYL FRET peptide cleavage, 3 h. inhibition, % at 7 µM. 370,000 tested, 0.62% active;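 active means inhibition above a per-campaign cutoff equal to the mean of compounds falling between control-based bounds plus 3 SD, cut at about 20% in these data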
proKLK7 act: proKLK7 zymogen activators, primary screen, biochemical, fluorescence intensity. Kallikrein-7 (Homo sapiens), P49862. purified proKLK7, EDANS-DABCYL substrate fluorescence; 100% is mature enzyme control, 0% vehicle. activation, % at 7 µM. 370,000 tested, 0.9% active. AID 652039, 2013;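 active means activation above the mean of all tested compounds plus 3 SD, computed per campaign excluding outliers beyond control limits, cut at about 13% in these data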
Target sequence (P49862 whole entry, looked up): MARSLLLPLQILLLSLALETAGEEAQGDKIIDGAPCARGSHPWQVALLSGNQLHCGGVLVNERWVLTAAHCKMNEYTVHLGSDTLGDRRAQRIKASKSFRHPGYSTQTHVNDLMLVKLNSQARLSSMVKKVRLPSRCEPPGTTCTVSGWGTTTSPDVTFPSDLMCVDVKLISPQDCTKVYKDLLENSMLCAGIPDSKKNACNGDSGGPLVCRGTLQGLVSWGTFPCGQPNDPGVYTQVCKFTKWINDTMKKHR
NR2E3 ag-2: inhibitors of NR2E3-RetCOR corepressor binding, primary screen, NR2E3 agonist project, biochemical, TR-FRET, GST-NR2E3, biotin-RetCOR; inhibition of corepressor binding, % at 4.78 µM; 1536-well; AID 2300, 2010; 320,000 tested, 0.12% active;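 active means percent inhibition above the cutoff of mean plus 3 SD of all tested compounds, set per screening campaign, cut at about 20% in these data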
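Material – GST-tagged NR2E3 plus biotinylated RetCOR corepressor · Quantity – NR2E3 fusion 1.35 nM · Times – 5 h incubation at 4 °C · Medium – pH 7.5 Tris-based buffer · Technique – TR-FRET, Eu(K)-anti-GST donor, streptavidin-D2 acceptor, ex 340, em 617/671 nm · Benchmarks – high control biotin, low control 0.6% DMSO · Format – 1536-well plates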
JMJD2C inh: inhibitors of GASC-1 histone demethylase, primary screen, biochemical, fluorescence, DELFIA europium; Lysine-specific demethylase 4C (Homo sapiens), Q9H3R0; inhibition, % at 2.35 µM; 330,000 tested, 0.069% active; AID 2099, 2009; GST-JMJD2C(1-420) H3K9me3 demethylation;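 active means more than half of a compound's replicate wells show inhibition beyond 50%, single wells judged on their own value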;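 further: signal counts dimethyl H3K9 product captured on neutravidin plate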
ADAM17 inh: ADAM17 inhibitors, primary screen, biochemical, QFRET; recombinant ADAM17, EDANS/DABCYL FRET peptide cleavage; inhibition, % at 6.95 µM; 370,000 tested, 0.83% active;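 active means inhibition above the mean of compounds lying between control limits plus 3 SD, set per campaign, cut at about 8.5% in these data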
ADAM10 confirm: human ADAM10 inhibitors, confirmation, biochemical, QFRET, triplicate; 2,100 tested, 1% active; AID 743208, 2013; inhibition, % at 6.95 µM; shares compounds with ADAM10 inh; ADAM10 QFRET peptide cleavage, EDANS fluorescence;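 active means inhibition above about 20% chosen separately for each screening run, limit read from the data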
ADAM17 counter: ADAM17 inhibitors, counter-screen for ADAM10 exosite inhibitor project, biochemical, QFRET, high throughput; 2,100 tested, 0.5% active; AID 743214, 2013; inhibition, % at 6.95 µM; shares compounds with ADAM10 inh; ADAM17 QFRET peptide cleavage, EDANS fluorescence;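 active means mean triplicate inhibition above the solvent-only control wells' mean plus 3 SD, cut at about 12% in these data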
Of the large screens only hits and unclear results are named; the others gave an inactive call (follow-up assays come after a bar, where shown). An excerpt weighted towards active compounds, which were near 2.5% of everything screened.

Cc1ccc(NCC(=O)Nc2cccc(S(=O)(=O)N(C)C)c2)cc1S(=O)(=O)N1CCCCCC1	ADAM10 inh 24 | ADAM10 confirm inactive | ADAM17 counter inactive
CC(=O)c1ccc(-n2c(-c3cc(-c4ccsc4)n[nH]3)n[nH]c2=S)cc1	none
C/C(CC(=O)Nc1cc(Cl)ccc1Cl)=N\NC(=O)COc1cccc(C)c1	ADAM10 inh 20 | ADAM10 confirm inactive | ADAM17 counter inactive
C#CCn1cc(Cl)cc(C(=O)Nc2ccccc2)c1=O	none
Cc1ccc(-c2[nH][nH]c(=O)c(=O)c2N=Nc2ccccc2)cc1	none
COc1cc(NC(=O)C(OC(=O)CNC(=O)c2ccccc2)c2ccccc2)cc(C(F)(F)F)c1 (stereo not drawn)	ADAM10 inh 29, ADAM17 inh 15 (no result: NR2E3 ag-1, proKLK7 act, NR2E3 ag-2, JMJD2C inh) | ADAM10 confirm inactive | ADAM17 counter inactive
CC(O)(c1cccc(F)c1)c1nc(-c2cc3ccccc3o2)cs1 (stereo not drawn)	ADAM10 inh 22.0 (no result: NR2E3 ag-2, JMJD2C inh) | ADAM10 confirm inactive | ADAM17 counter inactive
Cc1nn(C)cc1CNC(=O)Nc1cccc(Cl)c1	none
COc1cccc(C(=O)NCCN2C(=O)C3C4C=CC(C4)C3C2=O)c1 (stereo not drawn)	none (no result: NR2E3 ag-1, NR2E3 ag-2, JMJD2C inh)
Cn1cc(C(=O)c2ccc(Cl)cc2Cl)cc1C(=O)N/N=C(\N)COc1ccc(Cl)cc1Cl	ADAM10 inh 30, ADAM17 inh 20 | ADAM10 confirm inactive | ADAM17 counter inactive
CC(=O)N(/N=C1\Sc2ccccc2C1=O)c1ccccc1C	ADAM10 inh 77 | ADAM10 confirm inactive | ADAM17 counter inactive
COC(=O)c1cc(S(=O)(=O)N2CCOCC2)c(Cl)cc1N1CCOCC1	none
CC(C)(C)OC(=O)NCc1ccc(CNC(=O)c2nc[nH]c2C(=O)N2CCN(c3ccccc3)CC2)cc1	none
O=C(O)CCC(=O)N1CCN(c2nc(-c3ccccc3)c3cc(Br)ccc3n2)CC1	none
O=C(Cn1c(=O)sc2ccccc21)Nc1ccccc1	none
CCO[C@H]1OC(C(=O)Nc2ccccc2)=C[C@@H](c2ccc(Br)cc2)[C@@H]1CCCO	ADAM10 inh 24 | ADAM10 confirm inactive | ADAM17 counter inactive
COc1ccc(Nc2nc(N)c([N+](=O)[O-])c(NC3CCCCC3)n2)cc1	ADAM10 inh 31 | ADAM10 confirm inactive | ADAM17 counter inactive
CCc1ccc([C@H]2[C@@H]3C(=O)C[C@@H]4C(=O)N(C5CCCCC5)C(=O)[C@@H]4[C@@H]3CN2S(=O)(=O)c2ccc(C)cc2)cc1	ADAM10 inh 20 (no result: NR2E3 ag-2, JMJD2C inh) | ADAM10 confirm inactive | ADAM17 counter inactive
COc1ccc([C@@H]2[C@@H]3C(=O)N(C(C)(C)C)C(=O)[C@@H]3[C@]3(Cc4ccc(Cl)cc4)C(=O)N(c4ccc(OC)cc4)C(=O)N23)cc1	ADAM10 inh 21 | ADAM10 confirm inactive | ADAM17 counter inactive
CC(O)(c1ccccc1)c1nc(-c2csc3ccccc23)cs1 (stereo not drawn)	ADAM10 inh 20.6 (no result: NR2E3 ag-2, JMJD2C inh) | ADAM10 confirm inactive | ADAM17 counter inactive
CC1Cc2ccccc2N1C(=O)c1ccc(N2CCCC2)c([N+](=O)[O-])c1 (stereo not drawn)	ADAM10 inh 24 | ADAM10 confirm inactive | ADAM17 counter inactive
CC(O)(c1cccc(F)c1)c1nc(/C=C/c2ccccc2)cs1 (stereo not drawn)	ADAM10 inh 22.1 (no result: NR2E3 ag-2, JMJD2C inh) | ADAM10 confirm inactive | ADAM17 counter inactive
CCN(C)C(=O)CNc1nnnn1-c1ccccc1	none (no result: NR2E3 ag-1, NR2E3 ag-2, JMJD2C inh)
CN(CC(=O)NCc1ccccc1)CC(=O)Nc1ccc(Cl)c(C(F)(F)F)c1	none
Cc1c(N=C2N=C(NC(=O)Nc3ccc(Cl)cc3)c3ccccc32)c(=O)n(-c2ccccc2)n1C	none
Cc1occc1C(=O)NNC(=O)C(c1ccccc1)c1ccccc1	ADAM10 inh 28.0 | ADAM10 confirm inactive | ADAM17 counter inactive
CC(=O)c1ccc(NC(=O)c2ccc([N+](=O)[O-])o2)cc1	none (no result: NR2E3 ag-2)
CC1CN(C(=O)Cn2c(=O)oc3ccccc32)CC(C)O1 (stereo not drawn)	none
O=C(C1=C(O)C(=O)N(Cc2cccnc2)C1c1cccc(Oc2ccccc2)c1)c1ccco1 (stereo not drawn)	none (no result: NR2E3 ag-2)
CCOC(=O)N1CCC(N2C(=O)c3ccccc3C2Nc2ccc3c(c2)OCCO3)CC1 (stereo not drawn)	none
C[C@@H]1CN([C@@H](C)CO)C(=O)c2cccc(NC(=O)Nc3ccc(F)cc3)c2O[C@@H]1CN(C)Cc1ccc(Oc2ccccc2)cc1	ADAM10 inh 21 (no result: NR2E3 ag-2, JMJD2C inh) | ADAM10 confirm inactive | ADAM17 counter inactive
Cc1ccc(C(=O)N2CCN(C)CC2)cc1S(=O)(=O)N1CCCCCC1	none
O=C(CC1SC(=Nc2cccc3ccccc23)N(Cc2ccccn2)C1=O)Nc1ccccc1Br (stereo not drawn)	none
CC[C@]1(C(=O)OC)[C@H]2C(=O)N(C)C(=O)[C@H]2[C@H]2CN(C)C(=NC)N21	none (no result: NR2E3 ag-2, JMJD2C inh)
O=C(CCc1ccc(S(=O)(=O)NCCc2ccccc2)cc1)N1CCN(Cc2ccc3c(c2)OCO3)CC1	ADAM10 inh 21 | ADAM10 confirm inactive | ADAM17 counter inactive
COc1ccc(C(=O)Nc2ccc3ccccc3c2)cc1	none
O=C(NC(=S)Nc1ccccc1N1CCCC1)c1ccc(-c2cccc([N+](=O)[O-])c2)o1	ADAM10 inh 20 | ADAM10 confirm inactive | ADAM17 counter inactive
CCOC(=O)c1cc2c(=O)n3cccc(C)c3nc2n(CCCOC)c1=NC(=O)c1cccnc1	none
Nc1cc(OC(=O)c2ccco2)nn1S(=O)(=O)c1ccc(F)cc1	ADAM10 inh 60.1 | ADAM10 confirm inactive | ADAM17 counter inactive
CC(=O)c1cccc(NC(=O)c2ccc3c(c2)CCN3S(=O)(=O)c2ccccc2)c1	ADAM10 inh 23 | ADAM10 confirm inactive | ADAM17 counter inactive
O=C1OC(c2ccccc2)(c2ccccc2)c2ccccc21	none (no result: NR2E3 ag-2, JMJD2C inh)
O=C(Nc1cc(Cl)ccc1-n1cncn1)c1cccc(S(=O)(=O)N2CCOCC2)c1	ADAM10 inh 92.8 | ADAM10 confirm inactive | ADAM17 counter inactive
COc1cccc(NC(=O)CN2C(=O)CSc3ccc(S(=O)(=O)N4CCC(C)CC4)cc32)c1	ADAM10 inh 20.6 | ADAM10 confirm inactive | ADAM17 counter inactive
CCCS(=O)(=O)N1CCN(Cc2ccc3c(c2)c2ccccc2n3CC)CC1	none
